Laboratory results taken from ChEMBL document CHEMBL6078712, “Triterpenoid phthalimides as selective anti-cancer agents targeting mitochondrial apoptosis” (Eur J Med Chem, 2025).
Active and inactive are the calls of the source. The rule behind the calls is not given here.

Columns and labels:
[1] = Stability in human plasma assessed as compound remaining at 2 uM incubated for 15 mins by RF-MS analysis; assay type: ADME, cell-free; conditions: read-out: Stability
In short: (§1)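 Human plasma stability, plasma protein binding and liver microsome stability, each run in triplicate. Error deviations below 10 %.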

CCRF-CEM [2] = experiment: Induction of apoptosis in human CCRF-CEM cells assessed as necrotic cells at 1 times IC50 incubated for 24 hrs by Annexin V-FITC and PI staining based flow cytometric analysis (reference value: 0.4 %); assay type: functional
In short: (§2)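 Washed in Ca2+-containing binding buffer, then stained 15 min at room temperature in the dark with Annexin V-FITC and propidium iodide (PI at half the kit-recommended level). Read at once by flow cytometry with a 488 nm laser, ≥10,000 cells. Debris excluded; quadrants viable, early apoptotic, late apoptotic/necrotic, necrotic. Three independent experiments.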

[3] = Cytotoxicity against human K562-Tax cells assessed as inhibition of cell growth incubated for 72 hrs by MTS assay; assay type: functional, cell-based
In short: (§3)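 MTS assay on eight human cancer lines and two non-tumour fibroblast lines. IC50 is the concentration that inhibits cell growth by 50 %. SD typically up to 15 % of the mean.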

CCRF-CEM [4] = experiment: Inhibition of DNA synthesis in human CCRF-CEM cells at 1 times IC50 incubated for 24 hrs by BrdU incorporation based flow cytometry; assay type: functional
In short: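 Fixed in ice-cold 70 % ethanol, DNA denatured in 2 M HCl for 30 min, neutralised with borax. Stained with anti-BrdU plus FITC secondary, then PI/RNase A for 1 h. Flow cytometry; % BrdU-positive cells.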

[5] = Metabolic stability in human liver microsomes assessed as parent compound remaining at 2 uM incubated for 60 mins in presence of NADPH by RF-MS analysis; assay type: ADME, Microsome; conditions: read-out: Stability; in short: as §1
CCRF-CEM [6] = experiment: Induction of apoptosis in human CCRF-CEM cells assessed as viable cells at 1 times IC50 incubated for 24 hrs by Annexin V-FITC and PI staining based flow cytometric analysis (reference value: 97.4 %); assay type: functional; in short: as §2
CCRF-CEM [7] = experiment: Induction of cell cycle arrest in human CCRF-CEM cells assessed as downregulation of AKT phosphorylation at 5 times IC50 incubated for 24 hrs by Western blotting analysis; assay type: functional, cell-based
In short: (§4)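 30 µg protein per lane on SDS-PAGE, transferred to nitrocellulose, blocked in 5 % BSA/TBS-Tween. Primary antibodies overnight at 4 °C (Akt, P-Akt Ser473, STAT-3, caspase-3, PARP, cyclin D, cyclin A, Bcl-xL, Bak, Bid, Bim), then HRP secondary and ECL detection. GAPDH as loading control.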

HCT 116 TP53(-/-) = experiment: Cytotoxicity against human HCT116-p53-null cells assessed as inhibition of cell growth incubated for 72 hrs by MTS assay; assay type: functional, cell-based; in short: as §3
CCRF-CEM [8] = experiment: Induction of cell cycle arrest in human CCRF-CEM cells assessed as downregulation of Cyclin D expression at 5 times IC50 incubated for 24 hrs by Western blotting analysis; assay type: functional, cell-based; in short: as §4
CCRF-CEM [9] = experiment: Induction of cell cycle arrest in human CCRF-CEM cells assessed as downregulation of total AKT expression at 5 times IC50 incubated for 24 hrs by Western blotting analysis; assay type: functional, cell-based; in short: as §4
CCRF-CEM [10] = experiment: Induction of apoptosis in human CCRF-CEM cells assessed as downregulation of BCL-XL expression at 5 times IC50 incubated for 24 hrs by Western blotting analysis; assay type: functional, cell-based; in short: as §4
CCRF-CEM [11] = experiment: Induction of cell cycle arrest in human CCRF-CEM cells assessed as downregulation of Cyclin A expression at 5 times IC50 incubated for 24 hrs by Western blotting analysis; assay type: functional, cell-based; in short: as §4
K562 = experiment: Cytotoxicity against human K562 cells assessed as inhibition of cell growth incubated for 72 hrs by MTS assay; assay type: functional, cell-based; conditions: K562, 72 h; in short: as §3

remaining at 0.25 h, 2 µM [1]: 97%
remaining at 1 h, 2 µM [5]: 81%
SMILES: CC(=O)O[C@H]1CC[C@]2(C)[C@H]3CC[C@@H]4[C@H]5[C@H](c6cc7c(c(-c8ccccc8)c6)C(=O)N(c6cc[nH]n6)C7=O)CC[C@]5(C(=O)O)CC[C@@]4(C)[C@]3(C)CC[C@H]2C1(C)C
Activity (CCRF-CEM [2]): 0%
IC50 [3]: 13.3 µM
inhibition (INH) (CCRF-CEM [4]): 23.6%
Activity (CCRF-CEM [6]): 92.8%
Activity (CCRF-CEM [7]): Active
IC50 (HCT 116 TP53(-/-)): 13.7 µM
Activity (CCRF-CEM [8]): Active
Activity (CCRF-CEM [9]): Active; Slight Activity Observed
Activity (CCRF-CEM [10]): Active
Activity (CCRF-CEM [11]): Active
IC50 (K562): 14.5 µM
